In ChEMBL document CHEMBL5653631, “A Potent and Selective ULK1 Inhibitor Suppresses Autophagy and Sensitizes Cancer Cells to Nutrient Stress” (iScience, 2018):

How the values were obtained:
[1] = target: Death-associated protein kinase 3 (Homo sapiens) (UniProt O43293); assay: Inhibition of human recombinant DAPK3 at 40 nM in presence of ATP by radiometric assay relative to control
[2] = target: Fibroblast growth factor receptor 2 (Homo sapiens) (UniProt P21802); assay: Inhibition of human recombinant FGFR2 at 40 nM in presence of ATP by radiometric assay relative to control
[3] = target: T1, Protein kinase C zeta type (Homo sapiens) (UniProt Q05513); assay: Inhibition of human recombinant PKCz at 40 nM related to control ULK1
T1 sequence (whole entry): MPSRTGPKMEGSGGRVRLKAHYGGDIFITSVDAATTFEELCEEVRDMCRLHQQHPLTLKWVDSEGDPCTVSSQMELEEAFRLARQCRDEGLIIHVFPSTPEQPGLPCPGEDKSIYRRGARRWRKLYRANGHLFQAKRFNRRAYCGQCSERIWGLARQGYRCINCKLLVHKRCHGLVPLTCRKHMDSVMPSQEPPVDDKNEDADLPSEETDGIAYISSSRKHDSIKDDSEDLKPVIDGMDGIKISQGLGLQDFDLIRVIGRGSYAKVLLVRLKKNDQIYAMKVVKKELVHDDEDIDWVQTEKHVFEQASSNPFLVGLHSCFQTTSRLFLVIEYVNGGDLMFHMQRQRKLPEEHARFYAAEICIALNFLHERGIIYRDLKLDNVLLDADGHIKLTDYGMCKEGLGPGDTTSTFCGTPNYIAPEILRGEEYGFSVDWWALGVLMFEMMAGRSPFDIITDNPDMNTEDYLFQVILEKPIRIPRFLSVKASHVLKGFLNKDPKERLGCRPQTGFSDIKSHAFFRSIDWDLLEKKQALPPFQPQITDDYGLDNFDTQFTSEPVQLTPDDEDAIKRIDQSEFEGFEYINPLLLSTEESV

[4] = target: Insulin receptor (Homo sapiens) (UniProt P06213); assay: Inhibition of human recombinant INSR at 40 nM in presence of ATP by radiometric assay relative to control
Homo sapiens = species on record: Homo sapiens; assay: Inhibition of human recombinant CK1d at 40 nM in presence of ATP by radiometric assay relative to control
[5] = target: Protein kinase C gamma type (Homo sapiens) (UniProt P05129); assay: Inhibition of human recombinant PKCg at 15 nM in presence of ATP by radiometric assay relative to control
[6] = target: Casein kinase I isoform gamma-3 (Homo sapiens) (UniProt Q9Y6M4); assay: Inhibition of human recombinant CK1g3 at 15 nM in presence of ATP by radiometric assay relative to control
[7] = target: T1, Protein kinase C zeta type (Homo sapiens); assay: Inhibition of human recombinant PKCz at 15 nM related to control ULK1
[8] = target: Hepatocyte growth factor receptor (Homo sapiens) (UniProt P08581); assay: Inhibition of human recombinant MET at 15 nM related to control ULK1
[9] = target: Serine/threonine-protein kinase 35 (Homo sapiens) (UniProt Q8TDR2); assay: Inhibition of human recombinant CLIK1 at 500 nM in presence of ATP by radiometric assay relative to control
[10] = target: NT-3 growth factor receptor (Homo sapiens) (UniProt Q16288); assay: Inhibition of human recombinant TRKC at 500 nM related to control ULK1
[11] = target: T2, Serine/threonine-protein kinase STK11 (Homo sapiens) (UniProt Q15831); assay: Inhibition of human recombinant LKB1 at 500 nM in presence of ATP by radiometric assay relative to control
T2 sequence (whole entry): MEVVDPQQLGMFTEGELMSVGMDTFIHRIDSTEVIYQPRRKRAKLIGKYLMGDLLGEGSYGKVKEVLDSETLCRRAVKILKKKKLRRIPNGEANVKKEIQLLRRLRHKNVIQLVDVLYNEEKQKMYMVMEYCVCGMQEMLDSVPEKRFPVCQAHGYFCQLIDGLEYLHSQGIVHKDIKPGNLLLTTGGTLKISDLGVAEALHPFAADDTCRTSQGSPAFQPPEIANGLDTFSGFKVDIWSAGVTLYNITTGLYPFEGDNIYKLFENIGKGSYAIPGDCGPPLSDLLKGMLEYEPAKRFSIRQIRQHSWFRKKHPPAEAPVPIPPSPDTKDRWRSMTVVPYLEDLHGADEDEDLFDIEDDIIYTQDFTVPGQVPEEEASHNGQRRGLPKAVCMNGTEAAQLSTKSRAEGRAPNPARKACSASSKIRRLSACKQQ

[12] = target: Serine/threonine-protein kinase PAK 1 (Homo sapiens) (UniProt Q13153); assay: Inhibition of human recombinant PAK1 at 500 nM in presence of ATP by radiometric assay relative to control
[13] = target: T3, Aurora kinase A (Homo sapiens) (UniProt O14965); assay: Inhibition of human recombinant AurA at 500 nM related to control ULK1
T3 sequence (whole entry): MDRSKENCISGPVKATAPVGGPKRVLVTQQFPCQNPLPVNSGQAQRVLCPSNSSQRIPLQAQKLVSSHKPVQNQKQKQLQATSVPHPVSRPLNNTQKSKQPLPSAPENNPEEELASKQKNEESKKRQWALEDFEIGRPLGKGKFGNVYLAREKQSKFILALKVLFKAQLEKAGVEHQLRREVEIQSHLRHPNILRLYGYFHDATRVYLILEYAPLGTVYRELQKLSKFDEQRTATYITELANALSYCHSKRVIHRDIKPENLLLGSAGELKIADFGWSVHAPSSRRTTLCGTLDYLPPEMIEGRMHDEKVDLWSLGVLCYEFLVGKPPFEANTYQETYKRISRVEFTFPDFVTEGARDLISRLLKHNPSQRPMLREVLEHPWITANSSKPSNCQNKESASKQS
Method in brief: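 Panel of 327 recombinant human kinases, each assayed in vitro by radiometric activity assay in duplicate at a single inhibitor concentration per compound, chosen with reference to its ULK1 inhibition. Activity remaining was expressed as percent of vehicle control, and percent inhibition was calculated as 100 minus percent activity remaining.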

[14] = target: Homeodomain-interacting protein kinase 2 (Homo sapiens) (UniProt Q9H2X6); assay: Inhibition of human recombinant HIPK2 at 500 nM in presence of ATP by radiometric assay relative to control
Homeodomain-interacting protein kinase 2 (Homo sapiens), sequence (Q9H2X6 whole entry, looked up): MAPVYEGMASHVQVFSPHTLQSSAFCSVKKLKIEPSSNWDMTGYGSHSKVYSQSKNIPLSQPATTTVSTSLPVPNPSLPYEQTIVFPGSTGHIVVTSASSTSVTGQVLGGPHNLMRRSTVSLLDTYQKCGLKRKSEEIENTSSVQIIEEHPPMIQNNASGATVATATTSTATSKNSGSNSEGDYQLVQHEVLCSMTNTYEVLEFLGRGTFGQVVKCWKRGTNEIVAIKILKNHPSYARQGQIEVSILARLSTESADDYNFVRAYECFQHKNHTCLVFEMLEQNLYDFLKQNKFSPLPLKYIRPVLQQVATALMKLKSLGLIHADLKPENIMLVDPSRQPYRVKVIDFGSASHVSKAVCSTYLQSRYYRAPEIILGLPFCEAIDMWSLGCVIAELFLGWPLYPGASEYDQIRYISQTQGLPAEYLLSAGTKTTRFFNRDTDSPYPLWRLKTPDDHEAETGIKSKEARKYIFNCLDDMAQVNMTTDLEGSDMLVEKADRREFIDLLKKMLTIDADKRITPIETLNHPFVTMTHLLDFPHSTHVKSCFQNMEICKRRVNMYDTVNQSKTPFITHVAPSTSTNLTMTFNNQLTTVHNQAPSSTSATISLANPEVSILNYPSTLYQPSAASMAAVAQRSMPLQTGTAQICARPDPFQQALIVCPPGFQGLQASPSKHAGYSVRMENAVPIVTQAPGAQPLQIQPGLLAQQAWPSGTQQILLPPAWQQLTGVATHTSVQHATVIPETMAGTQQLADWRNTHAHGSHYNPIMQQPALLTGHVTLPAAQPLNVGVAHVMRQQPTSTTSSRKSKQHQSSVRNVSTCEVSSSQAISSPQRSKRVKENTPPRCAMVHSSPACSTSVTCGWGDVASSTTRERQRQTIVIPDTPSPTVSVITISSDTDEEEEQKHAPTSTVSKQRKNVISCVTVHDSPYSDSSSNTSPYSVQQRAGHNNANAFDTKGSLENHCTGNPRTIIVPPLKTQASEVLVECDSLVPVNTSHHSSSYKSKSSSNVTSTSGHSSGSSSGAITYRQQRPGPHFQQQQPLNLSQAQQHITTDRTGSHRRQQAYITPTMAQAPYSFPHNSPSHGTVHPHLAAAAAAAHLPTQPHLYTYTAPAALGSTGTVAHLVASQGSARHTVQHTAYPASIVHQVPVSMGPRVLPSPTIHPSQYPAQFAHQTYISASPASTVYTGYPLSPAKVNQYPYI

Hepatocyte growth factor receptor (Homo sapiens), sequence (P08581 whole entry, looked up): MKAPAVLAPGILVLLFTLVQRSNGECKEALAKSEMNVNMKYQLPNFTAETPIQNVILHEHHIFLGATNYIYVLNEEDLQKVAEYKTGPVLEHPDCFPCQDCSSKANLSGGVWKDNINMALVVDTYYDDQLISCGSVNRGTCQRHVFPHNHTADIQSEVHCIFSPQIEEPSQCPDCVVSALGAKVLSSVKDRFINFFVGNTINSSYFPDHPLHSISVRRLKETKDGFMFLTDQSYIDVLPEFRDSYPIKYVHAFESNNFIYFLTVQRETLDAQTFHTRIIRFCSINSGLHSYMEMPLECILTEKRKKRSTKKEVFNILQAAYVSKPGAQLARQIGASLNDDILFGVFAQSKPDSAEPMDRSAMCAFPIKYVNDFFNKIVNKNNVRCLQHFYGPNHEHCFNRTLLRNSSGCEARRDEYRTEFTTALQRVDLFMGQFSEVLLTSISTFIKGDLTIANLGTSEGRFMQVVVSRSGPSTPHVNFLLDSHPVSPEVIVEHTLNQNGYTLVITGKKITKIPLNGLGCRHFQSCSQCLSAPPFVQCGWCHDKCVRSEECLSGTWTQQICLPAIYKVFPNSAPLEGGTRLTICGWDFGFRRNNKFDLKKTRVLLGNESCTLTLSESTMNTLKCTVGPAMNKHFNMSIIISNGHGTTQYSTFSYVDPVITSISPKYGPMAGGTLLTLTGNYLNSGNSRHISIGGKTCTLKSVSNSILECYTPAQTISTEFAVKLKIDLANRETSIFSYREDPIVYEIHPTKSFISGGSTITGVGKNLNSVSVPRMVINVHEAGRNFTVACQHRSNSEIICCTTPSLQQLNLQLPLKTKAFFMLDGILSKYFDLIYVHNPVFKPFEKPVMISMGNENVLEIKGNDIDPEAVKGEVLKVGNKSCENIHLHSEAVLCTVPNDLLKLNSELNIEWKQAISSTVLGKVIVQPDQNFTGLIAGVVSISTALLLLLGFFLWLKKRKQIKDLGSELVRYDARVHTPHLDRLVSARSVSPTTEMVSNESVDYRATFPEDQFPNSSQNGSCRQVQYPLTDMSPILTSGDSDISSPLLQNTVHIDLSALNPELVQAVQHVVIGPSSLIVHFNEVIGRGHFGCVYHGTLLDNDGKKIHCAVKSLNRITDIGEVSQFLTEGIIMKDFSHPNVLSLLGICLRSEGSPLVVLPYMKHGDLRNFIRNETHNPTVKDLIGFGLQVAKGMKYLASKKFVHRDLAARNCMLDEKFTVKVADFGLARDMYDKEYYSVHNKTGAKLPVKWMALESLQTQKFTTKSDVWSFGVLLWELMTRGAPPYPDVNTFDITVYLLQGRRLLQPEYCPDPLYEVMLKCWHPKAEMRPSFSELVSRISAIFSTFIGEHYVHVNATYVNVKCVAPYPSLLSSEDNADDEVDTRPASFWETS
NT-3 growth factor receptor (Homo sapiens), sequence (Q16288 32-839 limits assumed): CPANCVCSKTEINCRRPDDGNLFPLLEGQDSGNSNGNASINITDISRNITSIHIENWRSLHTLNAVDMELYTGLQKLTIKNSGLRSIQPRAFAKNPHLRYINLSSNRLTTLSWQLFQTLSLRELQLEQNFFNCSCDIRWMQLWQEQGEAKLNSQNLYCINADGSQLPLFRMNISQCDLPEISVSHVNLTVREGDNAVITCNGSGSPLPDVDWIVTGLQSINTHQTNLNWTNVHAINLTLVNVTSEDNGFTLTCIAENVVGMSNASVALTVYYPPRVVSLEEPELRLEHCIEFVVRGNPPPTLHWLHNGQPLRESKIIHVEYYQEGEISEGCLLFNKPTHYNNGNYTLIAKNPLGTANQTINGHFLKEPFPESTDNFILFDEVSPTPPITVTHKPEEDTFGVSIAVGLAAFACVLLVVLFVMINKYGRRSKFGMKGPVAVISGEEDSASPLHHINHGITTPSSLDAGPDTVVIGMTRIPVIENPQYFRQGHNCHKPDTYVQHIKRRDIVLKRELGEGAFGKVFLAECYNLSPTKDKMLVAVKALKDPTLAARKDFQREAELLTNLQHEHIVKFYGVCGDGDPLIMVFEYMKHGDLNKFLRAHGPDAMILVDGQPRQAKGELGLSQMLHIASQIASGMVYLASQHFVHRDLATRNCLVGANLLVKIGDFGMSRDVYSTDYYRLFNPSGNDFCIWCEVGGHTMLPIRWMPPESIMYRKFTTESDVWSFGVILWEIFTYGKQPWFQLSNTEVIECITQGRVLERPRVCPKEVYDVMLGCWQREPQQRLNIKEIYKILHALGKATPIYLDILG
Serine/threonine-protein kinase 35 (Homo sapiens), sequence (Q8TDR2 whole entry): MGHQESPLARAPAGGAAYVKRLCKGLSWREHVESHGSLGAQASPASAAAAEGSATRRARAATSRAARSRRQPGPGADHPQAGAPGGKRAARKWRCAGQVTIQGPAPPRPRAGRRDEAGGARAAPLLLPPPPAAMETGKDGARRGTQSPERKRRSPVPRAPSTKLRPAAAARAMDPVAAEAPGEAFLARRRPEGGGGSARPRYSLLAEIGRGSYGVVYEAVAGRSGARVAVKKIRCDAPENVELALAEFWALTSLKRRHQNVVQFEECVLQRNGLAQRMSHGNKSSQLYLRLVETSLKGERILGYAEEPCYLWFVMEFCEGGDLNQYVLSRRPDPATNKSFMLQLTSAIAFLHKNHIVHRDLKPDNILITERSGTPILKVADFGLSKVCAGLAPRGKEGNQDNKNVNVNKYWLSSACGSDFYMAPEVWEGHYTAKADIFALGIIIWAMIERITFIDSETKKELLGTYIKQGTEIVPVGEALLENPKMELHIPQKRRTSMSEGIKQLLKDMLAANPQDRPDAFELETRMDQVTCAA
Death-associated protein kinase 3 (Homo sapiens), sequence (O43293 whole entry, looked up): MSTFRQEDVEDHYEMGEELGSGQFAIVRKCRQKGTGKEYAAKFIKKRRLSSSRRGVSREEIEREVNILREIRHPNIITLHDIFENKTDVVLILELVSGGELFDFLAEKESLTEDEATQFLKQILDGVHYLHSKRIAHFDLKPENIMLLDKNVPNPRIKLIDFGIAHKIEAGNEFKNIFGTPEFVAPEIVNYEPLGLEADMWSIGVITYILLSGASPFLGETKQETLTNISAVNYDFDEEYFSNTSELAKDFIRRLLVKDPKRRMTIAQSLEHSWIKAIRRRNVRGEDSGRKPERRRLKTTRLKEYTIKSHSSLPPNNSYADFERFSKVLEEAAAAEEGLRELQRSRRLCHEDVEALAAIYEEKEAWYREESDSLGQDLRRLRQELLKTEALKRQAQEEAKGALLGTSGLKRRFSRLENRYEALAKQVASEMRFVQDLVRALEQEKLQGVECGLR

O=C(N[C@@H](C1CC1)C(F)(F)F)c1cc(-c2cnn3cc(-c4ccc(F)cc4)cnc23)cs1
inhibition [1]: 8%
inhibition [2]: 0%
fold change (FC) [3]: 0
inhibition [4]: 0%
inhibition (Homo sapiens): 3%

CC(C)[C@H](NC(=O)c1cc(-c2cnn3cc(-c4ccc(OCCN5CCCCC5)cc4)cnc23)cs1)C(F)(F)F
inhibition [5]: 0%
inhibition [6]: 3%
fold change (FC) [7]: 0
fold change (FC) [8]: 0

CNC(=O)c1ccccc1Oc1nc(Nc2cc(OC)c(OC)c(OC)c2)ncc1Br
inhibition [9]: 3%
fold change (FC) [10]: 0
inhibition [11]: 12%
inhibition [12]: 20%
fold change (FC) [13]: 1.08
inhibition [14]: 0%
